Results reported in ChEMBL document CHEMBL4406830, “Galloyl esters of trans-stilbenes are inhibitors of FASN with anticancer activity on non-small cell lung cancer cells” (Eur J Med Chem, 2019).
pIC50: −log10 of the molar value. Active and inactive are the calls of the source. The calls are words filed in the database; no cut-off is given here.

Columns and labels:
NCI-H1703 [1] = experiment: Antiproliferative activity against human NCI-H1703 cells expressing FASN assessed as reduction in cell viability after 72 hrs by MTS assay; assay type: functional, cell-based; conditions: NCI-H1703, 72 h
Summary of the method: (§1)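 ATCC-sourced cells. H1299, H1650, H1703 and PC-9 were grown in RPMI 1640 with 10% FBS. A549 was grown in high-glucose DMEM with 10% FBS and 1 mM pyruvate. SAEC was grown in BEGM. Cells were seeded at 3 × 10^3 per well (H1650 3.5 × 10^3) and left to attach overnight. Serial dilutions from DMSO stocks were added, 0.1% DMSO final, for 72 h at 37 °C, 5% CO2. Medium was replaced, MTS added, and A490 read after 2 h. IC50 was taken from % viability versus log concentration, 3 experiments.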

[2] = Selectivity index, ratio of IC50 for human SAE cells lacking FASN expression to IC50 for human NCI-H1703 cells expressing FASN
Summary of the method: (§2)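 Index is the SAEC IC50 divided by the IC50 in the FASN-expressing NSCLC line. IC50s came from MTS viability after 72 h exposure at 37 °C, 5% CO2, DMSO 0.1% v/v. Absorbance was read at 490 nm after 2 h. The fit was % viability against log concentration, with 4 technical repeats and 3 independent experiments. NSCLC lines were grown in RPMI/10% FBS; SAEC in BEGM.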

NCI-H1299 = experiment: Antiproliferative activity against human NCI-H1299 cells expressing FASN assessed as reduction in cell viability after 72 hrs by MTS assay; assay type: functional, cell-based; conditions: NCI-H1299, 72 h; summary of the method: as §1
[3] = Selectivity index, ratio of IC50 for human SAE cells lacking FASN expression to IC50 for human NCI-H1299 cells expressing FASN expression; summary of the method: as §2
NCI-H1650 = experiment: Antiproliferative activity against human NCI-H1650 cells expressing FASN assessed as reduction in cell viability after 72 hrs by MTS assay; assay type: functional, cell-based; conditions: NCI-H1650, 72 h; summary of the method: as §1
[4] = Selectivity index, ratio of IC50 for human SAE cells lacking FASN expression to IC50 for human NCI-H1650 cells expressing FASN; summary of the method: as §2
PC-9 [5] = experiment: Antiproliferative activity against human PC9 cells harboring FASN expression and EGFR delE746-A750 mutant assessed as reduction in cell viability after 72 hrs by MTS assay; assay type: functional, cell-based; conditions: PC-9, 72 h; summary of the method: as §1
[6] = Cytotoxicity against human SAE cells lacking FASN expression assessed as reduction in cell viability after 72 hrs by MTS assay; assay type: cell-based; summary of the method: as §1
NCI-H1703 [7] = experiment: Induction of apoptosis in human NCI-H1703 cells expressing FASN assessed as increase in late apoptotic cells at 100 uM after 72 hrs by Annexin-V FITC staining/PI-based flow cytometry; assay type: functional, cell-based
Summary of the method: (§3)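 H1703 or PC-9 cells seeded at 1.5 × 10^5 cells/2 mL in 6-well plates and left to attach overnight. Treated at 100 µM, with a 0.1% DMSO vehicle control, at 37 °C and 5% CO2. Exposure is given as 72 h in the results and 48 h in the methods. Cells were harvested, rinsed in ice-cold PBS, stained with Annexin V-FITC/PI in binding buffer and read by flow cytometry. Early apoptosis was Annexin V+ only; late apoptosis was double positive. Triplicates.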

PC-9 [8] = experiment: Induction of apoptosis in human PC9 cells harboring FASN expression and EGFR delE746-A750 mutant at 100 uM after 72 hrs by Annexin-V FITC/PI staining-based flow cytometry; assay type: functional, cell-based; summary of the method: as §3
[9] = molecular target: Fatty acid synthase (Homo sapiens) (UniProt P49327); experiment: Inhibition of full length human FASN transfected in HeLa cell lysates at 10 uM using acetyl Co-A/malonyl Co-A as substrate preincubated with enzyme for 2 hrs followed by substrate addition measured after 10 mins in presence of NADPH by microplate reader analysis; assay type: subcellular; conditions: Lysate
Sequence of Fatty acid synthase (Homo sapiens) (P49327 whole entry, looked up): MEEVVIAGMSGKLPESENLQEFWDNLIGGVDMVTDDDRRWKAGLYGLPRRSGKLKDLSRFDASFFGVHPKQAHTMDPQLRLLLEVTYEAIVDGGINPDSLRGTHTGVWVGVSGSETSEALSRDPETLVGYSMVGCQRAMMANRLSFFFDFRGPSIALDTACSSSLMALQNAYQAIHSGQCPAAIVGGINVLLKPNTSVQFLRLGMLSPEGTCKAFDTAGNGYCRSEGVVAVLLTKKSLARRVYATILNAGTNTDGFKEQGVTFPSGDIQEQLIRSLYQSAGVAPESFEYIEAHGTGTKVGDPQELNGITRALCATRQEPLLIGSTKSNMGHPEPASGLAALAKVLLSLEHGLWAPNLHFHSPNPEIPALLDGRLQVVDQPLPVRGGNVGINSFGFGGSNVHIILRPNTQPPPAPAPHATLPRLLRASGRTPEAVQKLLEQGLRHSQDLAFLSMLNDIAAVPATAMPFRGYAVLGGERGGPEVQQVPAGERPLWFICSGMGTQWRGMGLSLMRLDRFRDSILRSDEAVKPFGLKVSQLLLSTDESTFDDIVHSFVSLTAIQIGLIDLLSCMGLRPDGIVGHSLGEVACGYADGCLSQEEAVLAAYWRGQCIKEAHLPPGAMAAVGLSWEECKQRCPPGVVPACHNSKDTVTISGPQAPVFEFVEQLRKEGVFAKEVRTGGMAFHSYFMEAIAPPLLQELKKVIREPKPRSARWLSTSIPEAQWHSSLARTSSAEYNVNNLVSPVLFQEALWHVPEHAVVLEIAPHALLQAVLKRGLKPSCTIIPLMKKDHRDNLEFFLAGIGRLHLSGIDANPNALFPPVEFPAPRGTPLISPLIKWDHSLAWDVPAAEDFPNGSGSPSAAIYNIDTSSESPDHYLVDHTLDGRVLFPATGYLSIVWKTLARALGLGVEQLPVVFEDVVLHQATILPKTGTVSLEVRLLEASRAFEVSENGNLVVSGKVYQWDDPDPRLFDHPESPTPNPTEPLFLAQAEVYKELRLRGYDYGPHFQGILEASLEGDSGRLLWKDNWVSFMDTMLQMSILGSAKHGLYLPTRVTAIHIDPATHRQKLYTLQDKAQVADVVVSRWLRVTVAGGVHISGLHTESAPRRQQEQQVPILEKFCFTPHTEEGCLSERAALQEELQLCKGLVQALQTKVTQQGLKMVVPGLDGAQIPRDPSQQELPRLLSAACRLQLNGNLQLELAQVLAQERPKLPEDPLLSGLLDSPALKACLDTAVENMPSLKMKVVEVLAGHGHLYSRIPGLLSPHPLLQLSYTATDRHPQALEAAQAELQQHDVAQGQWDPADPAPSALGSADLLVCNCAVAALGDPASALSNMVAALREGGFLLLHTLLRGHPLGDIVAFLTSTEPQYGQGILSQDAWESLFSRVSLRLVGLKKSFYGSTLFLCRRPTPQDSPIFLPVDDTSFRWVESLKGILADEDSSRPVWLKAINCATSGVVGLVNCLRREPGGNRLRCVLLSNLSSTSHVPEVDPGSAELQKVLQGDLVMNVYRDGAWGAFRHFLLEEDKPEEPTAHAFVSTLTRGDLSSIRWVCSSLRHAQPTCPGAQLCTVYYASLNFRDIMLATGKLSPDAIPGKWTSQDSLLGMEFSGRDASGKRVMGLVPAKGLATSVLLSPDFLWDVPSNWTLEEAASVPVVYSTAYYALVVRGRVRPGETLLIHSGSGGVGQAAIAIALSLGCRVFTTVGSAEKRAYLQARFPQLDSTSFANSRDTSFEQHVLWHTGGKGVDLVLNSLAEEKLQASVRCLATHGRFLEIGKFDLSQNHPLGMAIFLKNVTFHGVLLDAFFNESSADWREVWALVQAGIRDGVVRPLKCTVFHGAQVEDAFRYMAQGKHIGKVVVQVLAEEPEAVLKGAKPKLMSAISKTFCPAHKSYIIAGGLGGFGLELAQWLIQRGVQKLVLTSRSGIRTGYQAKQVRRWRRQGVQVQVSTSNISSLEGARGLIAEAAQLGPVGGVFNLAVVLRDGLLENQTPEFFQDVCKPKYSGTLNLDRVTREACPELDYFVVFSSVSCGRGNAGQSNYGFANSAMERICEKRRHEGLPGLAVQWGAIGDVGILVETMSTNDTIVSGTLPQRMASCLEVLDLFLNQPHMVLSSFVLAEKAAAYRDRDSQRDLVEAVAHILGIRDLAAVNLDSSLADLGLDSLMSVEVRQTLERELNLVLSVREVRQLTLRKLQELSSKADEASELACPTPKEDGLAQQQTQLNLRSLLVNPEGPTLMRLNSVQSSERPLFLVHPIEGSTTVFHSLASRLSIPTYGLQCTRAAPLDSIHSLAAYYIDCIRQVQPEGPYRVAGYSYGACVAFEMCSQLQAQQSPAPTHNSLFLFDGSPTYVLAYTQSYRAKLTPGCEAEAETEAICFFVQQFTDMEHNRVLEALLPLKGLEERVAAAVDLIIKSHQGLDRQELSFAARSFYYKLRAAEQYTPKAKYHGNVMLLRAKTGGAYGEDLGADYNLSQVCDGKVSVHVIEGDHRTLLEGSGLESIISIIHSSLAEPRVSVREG
Summary of the method: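 Human FASN was made by in vitro translation from a FASN plasmid. Lysate was diluted 3:7 in 100 mM potassium phosphate, pH 6.5, 1 mM EDTA. It was preincubated with compound (10 µM final) for 2 h at 37 °C. Buffer containing acetyl-CoA (55 µM) and NADPH (330 µM) was added, then the reaction was started with malonyl-CoA (500 µM stock). A340 was read at 0 and 10 min; triplicates.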

[10] = molecular target: Fatty acid synthase (Homo sapiens) (UniProt P49327); experiment: (§4) Inhibition of FASN in human PC9 cells harboring FASN expression and EGFR delE746-A750 mutant assessed as disruption of AKT/FASN positive feedback loop by measuring decrease in FASN expression at 100 uM after 48 hrs by Western immunoblot based densitometric assay relative to control; assay type: cell-based
Summary of the method: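 PC-9 or H1703 cells were seeded at 8 × 10^5 per 100 mm dish and treated for 48 h at 1 or 5 µM (or 5, 50 and 100 µM). RIPA lysates were BCA-quantified and run on 8% SDS-PAGE, then transferred to PVDF. Blots were probed for FASN, AKT, phospho-AKT S473 and GAPDH and detected by ECL. Bands were quantified by densitometry and normalised to vehicle control.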

[11] = molecular target: Fatty acid synthase (Homo sapiens) (UniProt P49327); experiment: as §4, with “measuring” for “measuring decrease in”, “hrs in presence of exogenous lipid concentrate” for “hrs”; assay type: cell-based
Summary of the method: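 PC-9 cells were seeded at 8 × 10^5 per 100 mm dish, attached overnight, then treated 48 h with compound plus chemically defined lipid concentrate. Cells were lysed in RIPA with protease inhibitors and protein quantified by BCA. Lysates were run on 8% SDS-PAGE and blotted to PVDF. Blots were probed for FASN (1:2,000, PBS-T/milk block) and GAPDH. ECL detection; FASN/GAPDH densitometry normalised to untreated control.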

[12] = molecular target: Fatty acid synthase (Homo sapiens) (UniProt P49327); experiment: as §4, with “in ratio of phosphoAKT/AKT” for “in FASN”; assay type: cell-based
Summary of the method: (§5)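 PC-9 cells were seeded at 8 × 10^5 per 100 mm dish and treated 48 h with compound, with or without chemically defined lipid concentrate (vehicle control included). RIPA lysates with protease inhibitors were BCA-quantified and run on 8% SDS-PAGE, then PVDF. Blots were probed for phospho-AKT Ser473 and total AKT (each 1:1,000, TBS-T/milk block). ECL detection; pAKT/AKT densitometry normalised to untreated control.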

[13] = molecular target: Fatty acid synthase (Homo sapiens) (UniProt P49327); experiment: as §4, with “ratio of phosphoAKT/AKT” for “decrease in FASN”, “hrs in presence of exogenous lipid concentrate” for “hrs”; assay type: cell-based; summary of the method: as §5
[14] = Selectivity index, ratio of IC50 for human SAE cells lacking FASN expression to IC50 for human PC9 cells harboring FASN expression and EGFR delE746-A750 mutant; summary of the method: as §2
A549 = experiment: Antiproliferative activity against human A549 cells expressing FASN assessed as reduction in cell viability after 72 hrs by MTS assay; assay type: functional, cell-based; conditions: A549, 72 h; summary of the method: as §1
[15] = Selectivity index, ratio of IC50 for human SAE cells lacking FASN expression to IC50 for human A549 cells expressing FASN
Summary of the method: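 The ratio IC50(SAEC)/IC50(NSCLC line) was calculated from 72 h MTS viability IC50 values.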

PC-9 [16] = experiment: Antiproliferative activity against human PC9 cells harboring FASN expression and EGFR delE746-A750 mutant assessed as cell viability at 100 uM after 72 hrs in presence of exogenous lipid concentrate by MTS assay; assay type: functional, cell-based
Summary of the method: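 PC-9 cells seeded at 3 × 10^3 cells/100 µL in RPMI 1640 and left to attach overnight. Compound added as for the viability assay, with DMSO at 0.1% v/v. After 6 h at 37 °C and 5% CO2, chemically defined lipid concentrate was added to 2% v/v final. Incubation then continued 72 h. Viability was read by MTS absorbance at 490 nm against untreated cells, in triplicate.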

[17] = molecular target: Fatty acid synthase (Homo sapiens) (UniProt P49327); experiment: Inhibition of full length human FASN transfected in HeLa cell lysates at 150 uM using acetyl Co-A/malonyl Co-A as substrate preincubated with enzyme for 2 hrs followed by substrate addition measured after 10 mins in presence of NADPH by microplate reader analysis; assay type: subcellular; conditions: Lysate
Summary of the method: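 Human FASN was made by coupled in vitro translation of a FASN plasmid; the legend calls this HeLa cell lysate. Lysate was diluted 3:7 in 100 mM potassium phosphate pH 6.5 with 1 mM EDTA, then preincubated with compound for 2 h at 37 °C. Buffer containing acetyl-CoA (55 µM) and NADPH (330 µM) was added, and the reaction started with malonyl-CoA solution (500 µM). A340 was read at 0 and 10 min, and inhibition taken against untreated lysate. Triplicates.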

## O=C(O[C@@H]1Cc2c(O)cc(O)cc2O[C@@H]1c1cc(O)c(O)c(O)c1)c1cc(O)c(O)c(O)c1 [EPIGALOCATECHIN GALLATE]
NCI-H1703 [1]
  pIC50: 4.77
[2]
  Ratio IC50: 6.4
NCI-H1299
  pIC50: 4.69
[3]
  Ratio IC50: 5.3
NCI-H1650
  pIC50: 4.61
[4]
  Ratio IC50: 4.4
PC-9 [5]
  pIC50: 4.11
[6]
  pIC50: 3.96
NCI-H1703 [7]
  Activity: Active
PC-9 [8]
  Activity: Active
[9]
  inhibition: inactive
[10]
  Ratio: 0.06
[11]
  Ratio: 0.89
[12]
  Ratio: 0.14
[13]
  Ratio: 0.67
[14]
  Ratio IC50: 1.4
A549
  pIC50: 3.73
[15]
  Ratio IC50: 0.6
PC-9 [16]
  inhibition: inactive
[17]
  inhibition: Active
